The source made the active and inactive calls. No cut-off for these calls is given here.
Tests used:
[1] = tested on: Rattus norvegicus; assay: In vivo galactitol inhibitory activity measured by its ability to inhibit galactitol accumulation in lens at 6 mg/Kg/day; NS=Not significant (% Inhibition); format: functional, organism-based; conditions: Lens of camera-type eye
In short: (§1)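 Rats (n = 6) fed 20% galactose for 4 days, with compound given in the diet at the stated mg/kg per day. Galactitol accumulation in lens, sciatic nerve or diaphragm is scored as percent inhibition versus the non-treated group, as means of 3–8 drug-treated tissue samples. Dunnett's multiple comparison test applies; NS means p > 0.05.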

[2] = tested on: Rattus norvegicus; assay: In vivo galactitol inhibitory activity measured by its ability to inhibit galactitol accumulation in sciatic nerve at 6 mg/Kg/day; format: functional
In short: (§2)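 Rats (n = 6) fed 20% galactose for 4 days, with compound given in the diet at the stated daily dose. Galactitol accumulation was measured in lens, sciatic nerve and diaphragm, and % inhibition was taken versus the nontreated group. Means are from three to eight drug-treated tissue samples. Dunnett's multiple comparison test was applied, with p > 0.05 reported as not significant.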

[3] = tested on: Rattus norvegicus; assay: In vivo galactitol inhibitory activity measured by its ability to inhibit galactitol accumulation in diaphragm at 6 mg/Kg/day; format: functional; in short: as §1
[4] = biological target: Aldo-keto reductase family 1 member B1 (Bos taurus) (UniProt P16116); assay: In vitro aldose reductase inhibitory activity measured by NADPH-dependent inhibition of glyceraldehyde reduction in a partially purified bovine lens preparation at 10E-6 M
In short: (§3)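 Aldose reductase partially purified from bovine lens. Inhibition of NADPH-dependent glyceraldehyde reduction is measured at the single stated concentration and reported as percent inhibition, the mean of two determinations.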

[5] = tested on: Mus musculus; assay: Antihyperglycemic activity measured as percent decrease in mice plasma glucose at 100 mg/Kg/day; format: functional
In short: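 Male db/db (C57BL/KsJ) mice, 4–6 per group, dosed at 100 mg/kg per day. Plasma glucose of the drug-treated group is expressed as percent decrease relative to a vehicle-treated control group. Values are mean ± SE, with p < 0.05 marked.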

[6] = biological target: Aldo-keto reductase family 1 member B1 (Bos taurus) (UniProt P16116); assay: NADPH-dependent inhibition of glyceraldehyde reduction by partially purified aldose reductase from bovine lens at 10e-5 M
In short: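 Partially purified aldose reductase from bovine lens. Inhibition of NADPH-dependent glyceraldehyde reduction was measured at a single test concentration. Values are % inhibition of enzymatic activity, mean of two determinations.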

[7] = tested on: Rattus norvegicus; assay: In vivo galactitol inhibitory activity measured by its ability to inhibit galactitol accumulation in diaphragm at 3 mg/Kg/day; NS=Not significant (% Inhibition); format: functional, organism-based; in short: as §1
[8] = tested on: Rattus norvegicus; assay: In vivo galactitol inhibitory activity measured by its ability to inhibit galactitol accumulation in sciatic nerve at 6 mg/Kg/day; NS=Not significant (% Inhibition); format: functional, organism-based; in short: as §2
[9] = tested on: Rattus norvegicus; assay: In vivo galactitol inhibitory activity measured by its ability to inhibit galactitol accumulation in diaphragm at 10 mg/Kg/day; format: functional; in short: as §1
[10] = tested on: Rattus norvegicus; assay: In vivo galactitol inhibitory activity measured by its ability to inhibit galactitol accumulation in sciatic nerve at 3 mg/Kg/day; NS=Not significant (% Inhibition); format: functional, organism-based; in short: as §2
[11] = tested on: Rattus norvegicus; assay: In vivo galactitol inhibitory activity measured by its ability to inhibit galactitol accumulation in lens at 3 mg/Kg/day; NS=Not significant (% Inhibition); format: functional, organism-based; conditions: Lens of camera-type eye; in short: as §1
[12] = tested on: Rattus norvegicus; assay: In vivo galactitol inhibitory activity measured by its ability to inhibit galactitol accumulation in sciatic nerve at 10 mg/Kg/day; NS=Not significant (% Inhibition); format: functional, organism-based; in short: as §2
[13] = biological target: Aldo-keto reductase family 1 member B1 (Bos taurus) (UniProt P16116); assay: In vitro aldose reductase inhibitory activity measured by NADPH-dependent inhibition of glyceraldehyde reduction in a partially purified bovine lens preparation at 10E-7 M; in short: as §3
[14] = tested on: Rattus norvegicus; assay: In vivo galactitol inhibitory activity measured by its ability to inhibit galactitol accumulation in lens at 10 mg/Kg/day; NS=Not significant (% Inhibition); format: functional; conditions: Lens of camera-type eye; in short: as §1
[15] = tested on: Rattus norvegicus; assay: In vivo galactitol inhibitory activity measured by its ability to inhibit galactitol accumulation in lens at 6 mg/Kg/day; format: functional, Lens of camera-type eye; in short: as §1
[16] = tested on: Rattus norvegicus; assay: In vivo galactitol inhibitory activity measured by its ability to inhibit galactitol accumulation in lens at 10 mg/Kg/day; format: functional; conditions: Lens of camera-type eye; in short: as §1
[17] = tested on: Rattus norvegicus; assay: In vivo galactitol inhibitory activity measured by its ability to inhibit galactitol accumulation in sciatic nerve at 10 mg/Kg/day; format: functional; conditions: Rattus norvegicus, Sciatic nerve; in short: as §2
[18] = tested on: Rattus norvegicus; assay: In vivo galactitol inhibitory activity measured by its ability to inhibit galactitol accumulation in diaphragm at 6 mg/Kg/day; NS=Not significant (% Inhibition); format: functional, organism-based; in short: as §1

Structure (SMILES)	inhibition [4]	Decrease [5]	further results
COc1ccc2c(C(=S)N(C)CC(=O)O)cccc2c1C(F)(F)F [TOLRESTAT]	–	–	inhibition [1]: inactive; inhibition in vivo at 6 mg/kg/day [2]: 53%; inhibition in vivo at 6 mg/kg/day [3]: 80%
CN1C2(CC(=O)NC2=O)c2ccccc2S1(=O)=O (centres undefined)	0%	<15%	inhibition [6]: 40%
CN1C(=O)c2cc(Br)ccc2C12CC(=O)NC2=O (centres undefined)	71%	<15%	inhibition [1]: inactive; inhibition [7]: inactive; inhibition [8]: inactive; inhibition in vivo at 6 mg/kg/day [3]: 27%; inhibition in vivo at 10 mg/kg/day [9]: 39%; inhibition [10]: inactive; inhibition [11]: inactive; inhibition [12]: inactive; inhibition [13]: 27%; inhibition [14]: inactive
O=C1CC2(C(=O)N1)c1ccccc1S(=O)(=O)N2Cc1ccccc1F (centres undefined)	–	<15%	–
Cc1cc(Br)ccc1CN1C2(CC(=O)NC2=O)c2ccccc2S1(=O)=O (centres undefined)	–	<15%	–
O=C1CC2(C(=O)N1)c1ccccc1S(=O)(=O)N2Cc1c(F)c(F)c(F)c(F)c1F (centres undefined)	–	<15%	–
O=C1CC2(C(=O)N1)c1ccccc1S(=O)(=O)N2Cc1ccc(C(F)(F)F)cc1 (centres undefined)	0%	<15%	inhibition [6]: 34%
O=C1CC2(C(=O)N1)c1ccccc1S(=O)(=O)N2Cc1cccc(Br)c1 (centres undefined)	–	<15%	–
Cc1oc(-c2ccccc2)nc1CCN1C2(CC(=O)NC2=O)c2ccccc2S1(=O)=O (centres undefined)	–	<15%	–
CN1C(=O)c2ccc(Cl)cc2C12CC(=O)NC2=O (stereo in doubt; 32)	80%	–	inhibition [1]: inactive; inhibition [13]: 37%
CN1C(=O)c2ccc([N+](=O)[O-])cc2C12CC(=O)NC2=O (centres undefined)	77%	<15%	inhibition [7]: inactive; inhibition [10]: inactive; inhibition [11]: inactive; inhibition [13]: 32%
CN1C(=O)c2ccc(Cl)cc2C12CC(=O)NC2=O (single isomer, unassigned; (+)) [listing 1 of 2 here]	–	–	Inhibition [15]: 21%; inhibition in vivo at 6 mg/kg/day [2]: 58%; inhibition in vivo at 6 mg/kg/day [3]: 67%
O=C(O)CN1C2(CC(=O)NC2=O)c2ccccc2S1(=O)=O (centres undefined)	–	–	inhibition [6]: 0%
Cc1oc(-c2ccccc2)nc1CCOc1ccc(N2C3(CC(=O)NC3=O)c3ccccc3S2(=O)=O)cc1 (centres undefined)	–	<15%	–
O=C1CC2(C(=O)N1)c1ccccc1C(=O)N2Cc1cccc(Br)c1 (centres undefined)	–	<15%	–
CC(C)(C)c1ccc(CN2C(=O)c3ccccc3C23CC(=O)NC3=O)cc1 (centres undefined)	–	<15%	–
O=C1CC2(C(=O)N1)c1ccccc1S(=O)(=O)N2Cc1ccc(Br)cc1Cl (centres undefined)	–	<15%	–
O=C1CC2(C(=O)N1)c1ccccc1S(=O)(=O)N2Cc1ccc([N+](=O)[O-])cc1 (centres undefined)	0%	<15%	inhibition [6]: 37%
CSc1ccc(CN2C3(CC(=O)NC3=O)c3ccccc3S2(=O)=O)cc1 (centres undefined)	–	<15%	–
Nc1ccc(CN2C3(CC(=O)NC3=O)c3ccccc3S2(=O)=O)cc1 (centres undefined)	–	<15%	–
O=C1CC2(C(=O)N1)c1ccccc1C(=O)N2Cc1ccc(Br)cc1 (centres undefined)	–	<15%	–
O=C1CC2(C(=O)N1)c1ccccc1S(=O)(=O)N2Cc1ccc(Br)cc1 (centres undefined)	–	37%	–
COc1ccc2c(c1)C(=O)N(C)C21CC(=O)NC1=O (centres undefined)	56%	<15%	inhibition [7]: inactive; inhibition [10]: inactive; inhibition [11]: inactive
O=C1CC2(C(=O)N1)c1ccccc1S(=O)(=O)N2CCc1ccc(Br)cc1 (centres undefined)	–	25%	inhibition [6]: 0%
CCCCN1C2(CC(=O)NC2=O)c2ccccc2S1(=O)=O (centres undefined)	–	<15%	–
O=C1CC2(C(=O)N1)c1ccccc1S(=O)(=O)N2Cc1ccccc1 (centres undefined)	0%	<15%	inhibition [6]: 45%

Structure (SMILES)	inhibition [4]	Decrease [5]	further results
O=C1CC2(C(=O)N1)C(=O)N(Cc1ccc(Br)cc1F)c1c(Cl)cccc12 (centres undefined)	92%	<15%	inhibition in vivo at 10 mg/kg/day [16]: 36%; inhibition in vivo at 10 mg/kg/day [9]: 84%; inhibition [13]: 83%; inhibition in vivo at 10 mg/kg/day [17]: 86%
O=C1CC2(C(=O)N1)c1ccccc1C(=O)N2Cc1ccc(I)cc1 (centres undefined)	–	<15%	–
O=C1CC2(C(=O)N1)c1ccccc1C(=O)N2Cc1ccccc1 (centres undefined)	–	22%	–
O=C1CC2(C(=O)N1)c1ccccc1S(=O)(=O)N2Cc1ccc2ccccc2c1 (centres undefined)	20%	<15%	inhibition [6]: 57%
Cc1cc(CN2C3(CC(=O)NC3=O)c3ccccc3S2(=O)=O)ccc1Br (centres undefined)	–	<15%	–
CCCCCc1ccc(CN2C(=O)c3ccccc3C23CC(=O)NC3=O)cc1 (centres undefined)	–	<15%	–
O=C1CC2(C(=O)N1)c1ccccc1C(=O)N2Cc1c(F)cccc1Cl (centres undefined)	–	<15%	–
CCN1C2(CC(=O)NC2=O)c2ccccc2S1(=O)=O (centres undefined)	–	<15%	–
CN1C(=O)c2ccc(Cl)cc2C12CC(=O)NC2=O (single isomer, unassigned; (+)) [listing 2 of 2 here]	82%	–	inhibition [13]: 39%
O=C1CC2(C(=O)N1)c1ccccc1S(=O)(=O)N2Cc1ccc(F)cc1 (centres undefined)	–	<15%	–
O=C1CC2(C(=O)N1)c1ccccc1S(=O)(=O)N2Cc1ccc(-c2ccccc2)cc1 (centres undefined)	15%	<15%	inhibition [6]: 54%
CC(=O)Nc1ccc(CN2C3(CC(=O)NC3=O)c3ccccc3S2(=O)=O)cc1 (centres undefined)	–	<15%	–
O=C1CC2(C(=O)N1)c1ccccc1S(=O)(=O)N2Cc1ccc(Br)cc1F (centres undefined)	0%	48%	inhibition [6]: 52%
O=C1CC2(C(=O)N1)c1ccccc1S(=O)(=O)N2Cc1ccc(Cl)cc1Cl (centres undefined)	–	19%	–
CCC(CC)N1C2(CC(=O)NC2=O)c2ccccc2S1(=O)=O (centres undefined)	–	31%	–
O=C1CC2(C(=O)N1)c1ccccc1S(=O)(=O)N2CCCCc1ccc(Cl)cc1 (centres undefined)	–	20%	–
CSc1ccc2c(c1)C(=O)N(C)C21CC(=O)NC1=O (centres undefined)	60%	<15%	inhibition [7]: inactive; inhibition [10]: inactive; inhibition [11]: inactive
CN1C(=O)c2cc3ccccc3cc2C12CC(=O)NC2=O (centres undefined)	82%	<15%	inhibition in vivo at 10 mg/kg/day [16]: 14%; inhibition in vivo at 10 mg/kg/day [9]: 59%; inhibition [13]: 37%; inhibition in vivo at 10 mg/kg/day [17]: 47%
CCCCN1C(=O)c2ccccc2C12CC(=O)NC2=O (centres undefined)	0%	<15%	–
O=C1CC2(C(=O)N1)c1ccccc1S(=O)(=O)N2Cc1ccc(Oc2ccccc2)cc1 (centres undefined)	24%	<15%	inhibition [6]: 67%
Cc1oc(-c2ccccc2)nc1CCOc1ccc(CN2C3(CC(=O)NC3=O)c3ccccc3S2(=O)=O)cc1 (centres undefined)	–	<15%	–
O=C1CC2(C(=O)N1)c1ccccc1S(=O)(=O)N2Cc1ccc(I)cc1 (centres undefined)	–	<15%	–
O=C1CC2(C(=O)N1)c1ccccc1S(=O)(=O)N2Cc1ccc2ccccc2c1Br (centres undefined)	25%	<15%	inhibition [6]: 59%
COC(=O)c1ccc2c(c1)C1(CC(=O)NC1=O)N(C)C2=O (centres undefined)	49%	<15%	inhibition [1]: inactive; inhibition [7]: inactive; inhibition [8]: inactive; inhibition [18]: inactive; inhibition in vivo at 10 mg/kg/day [9]: 16%; inhibition [10]: inactive; inhibition [11]: inactive; inhibition [12]: inactive; inhibition [13]: 14%; inhibition [14]: inactive
O=C1CC2(C(=O)N1)c1ccccc1S(=O)(=O)N2c1ccc(Br)cc1 (centres undefined)	–	<15%	inhibition [6]: 0%

— ChEMBL document CHEMBL1126205, “Novel spirosuccinimides with incorporated isoindolone and benzisothiazole 1,1-dioxide moieties as aldose reductase inhibitors and antihyperglycemic agents” (1992)
